From ChEMBL document CHEMBL1121733, “Synthesis and evaluation of ureido- and vinylureidopenicillins as inhibitors of intraruminal lactic acid production” (J Med Chem, 1981)
Values after ≈ are worked out from the molar mass of the structure shown.

How the values were obtained:
[1] = Percent inhibition of lactic acid production by the compound at 0.5 p.p.m.; type: functional; parameters: scale not given: the % may be the effect or the level left
Summary of the method: (§1)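 Screen at 50, 5 and 0.5 µg/mL of incubation contents in strained bovine rumen fluid mixed 1:1 with CO2-saturated glucose/trypticase buffer, 5.5 h at 39 °C. Stopped with metaphosphoric acid, l(+)-lactate measured enzymatically. Expressed as lactate production as % of control incubations without compound.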

[2] = Percent inhibition of lactic acid production by the compound at 50 p.p.m.; type: functional; parameters: scale not given: the % may be the effect or the level left; summary of the method: as §1
[3] = Percent inhibition of lactic acid production by the compound at 5 p.p.m.; type: functional; parameters: scale not given: the % may be the effect or the level left; summary of the method: as §1
[4] = Lipophilicity estimated on reversed phase TLC; type: physicochemical; details: silicone oil-coated silica gel plates, 30% MeOH in pH 7.0 buffer
Summary of the method: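 Reversed-phase TLC on silica gel G plates dipped in 20 vol % silicone oil in hexane and dried. Mobile phase 30 vol % MeOH in pH 7.0 buffer. ΔR_M measured against a reference compound run on every plate, averaged over 2–6 plates.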

[5] = system: Escherichia coli; experiment: In vitro Minimum inhibitory concentration against Escherichia coli ATCC 25922; type: functional
Summary of the method: (§2)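 Twofold broth microdilution from 200 to 0.0008 µg/mL in brain–heart infusion broth with 0.066 g/L tetrazolium chloride. Inoculum was 1 µL of a 1:10 dilution of an 18 h, 37 °C culture. Plates incubated 16 h at 37 °C, with growth read as red precipitate. Triplicate trays per compound per organism.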

[6] = system: Staphylococcus aureus; experiment: (§3) In vitro Minimum inhibitory concentration against Staphylococcus penicillin G resistant); type: functional, staphylococcus pureus
Summary of the method: (§4)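 Broth microdilution in brain–heart infusion broth with 0.066 g/L tetrazolium chloride. Serial twofold dilutions from 200 to 0.0008 µg/mL. Inoculum: 1 µL of a 1:10 dilution of an 18 h, 37 °C culture. Incubated 16 h at 37 °C; growth read as red precipitate. MIC taken from triplicate trays per compound per organism.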

[7] = system: Staphylococcus aureus; experiment: In vitro Minimum inhibitory concentration against Staphylococcus aureus ATCC 6538P (penicillin G sensitive); type: functional; summary of the method: as §2
[8] = system: Streptococcus pyogenes; experiment: In vitro Minimum inhibitory concentration against Streptococcus pyogenes ATCC 8668; type: functional; summary of the method: as §2
[9] = system: Enterococcus faecium; experiment: In vitro Minimum inhibitory concentration against Streptococcus faecium ATCC 8043-2; type: functional; summary of the method: as §2
[10] = Effective inhibition concentration for reduction of lactic acid production to less than 10% of control; type: functional
Summary of the method: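 Bovine rumen fluid from a fistulated animal, strained through cheesecloth, mixed 1:1 with CO2-saturated buffer (glucose 27 g/L, trypticase 1.50 g/L, Na2HPO4 4.26 g/L). Compounds retested from 0.5 mg/mL stock serially diluted to 0.004 mg/mL, duplicate tubes, 5.5 h at 39 °C. Stopped with 25% metaphosphoric acid, centrifuged, l(+)-lactate measured enzymatically. Value is the minimum concentration giving lactate below 10% of no-compound control.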

[11] = Effective inhibition concentration for reduction of propionic acid production to less than 95% of control; type: functional
Summary of the method: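 Rumen fluid from a fistulated bovine, strained and mixed 1:1 with CO2-saturated buffer with moderate substrate at normal intraruminal pH (volatile fatty acid model). Retest dilutions from 0.5 mg/mL stock down to 0.004 mg/mL, triplicate tubes, 9 h. Stopped with 25% metaphosphoric acid, centrifuged, propionate measured by GC-FID. Value is the minimum concentration giving propionate below 95% of control.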

[12] = system: Staphylococcus aureus; experiment: as §3; type: functional; summary of the method: as §4

SMILES | Control [1] | Control [2] | Control [3] | Delta RM [4] | MIC [5] | MIC [6] | MIC [7] | MIC [8] | MIC [9] | Concentration [10] | Dose [11] | MIC [12]
CCOC(=O)c1ccc(NC(=O)NC2C(=O)N3C2SC(C)(C)[C@@H]3C(=O)O)cc1 (some centres not stated) | 101% | 3% | 95% |  |  |  |  |  |  |  |  | 
CC(C)(C)c1ccc(/C=C/NC(=O)NC2C(=O)N3C2SC(C)(C)[C@@H]3C(=O)O)cc1.CCN(CC)CC (some centres not stated) |  |  |  | 1.31 |  |  |  |  |  |  |  | 
CC1(C)SC2C(NC(=O)N/C=C/c3cccc(Br)c3)C(=O)N2[C@H]1C(=O)[O-].[Na+] (some centres not stated) | 142% | 3% | 0% | 0.69 |  |  |  |  |  |  |  | 
CC1(C)S[C@@H]2[C@H](NC(=O)Cc3ccccc3)C(=O)N2[C@H]1C(=O)O [PENICILLIN G] |  |  |  |  | 25 µg/mL (≈ 74.8 µM) | 50 µg/mL (≈ 150 µM) | 0.05 µg/mL (≈ 0.15 µM) | 0.01 µg/mL (≈ 0.0299 µM) | 0.4 µg/mL (≈ 1.2 µM) |  |  | 
CC(C)(C)c1ccc(/C=C/NC(=O)NC2C(=O)N3C2SC(C)(C)[C@@H]3C(=O)O)cc1 (some centres not stated) | 0% | 0% | 0% |  |  |  |  |  |  | 0.16 µg/mL | > 10 µg/mL | 
CC1(C)SC2C(NC(=O)NC3CCCCC3)C(=O)N2[C@H]1C(=O)[O-].[Na+] (some centres not stated) | 99% | 2% | 0% | -0.62 |  |  |  |  |  |  |  | 
Cc1ccc(/C=C/NC(=O)NC2C(=O)N3C2SC(C)(C)[C@@H]3C(=O)[O-])cc1.[Na+] (some centres not stated) | 0% | 2% | 2% | 0.5 |  |  |  |  |  | 0.31 µg/mL | > 10 µg/mL | 
CC1(C)SC2C(NC(=O)N/C=C/c3cccs3)C(=O)N2[C@H]1C(=O)[O-].[Na+] (some centres not stated) | 102% | 0% | 52% | -0.2 |  |  |  |  |  |  |  | 
CC1(C)SC2C(NC(=O)NCCc3ccccc3)C(=O)N2[C@H]1C(=O)[O-].[Na+] (some centres not stated) | 4% | 9% | 6% | -0.6 | 100 µg/mL |  | 0.1 µg/mL | 0.1 µg/mL | 3.12 µg/mL | 0.31 µg/mL | 5 µg/mL | 50 µg/mL
CC1(C)SC2C(NC(=O)N/C=C/c3ccc(Cl)cc3)C(=O)N2[C@H]1C(=O)[O-].[Na+] (some centres not stated) | 0% | 10% | 2% | 0.58 | > 200 µg/mL | 50 µg/mL | 6.25 µg/mL | 3.12 µg/mL | > 200 µg/mL | 1.25 µg/mL | > 10 µg/mL | 
CC1(C)SC2C(NC(=O)Nc3ccccc3)C(=O)N2[C@H]1C(=O)[O-].[Na+] (some centres not stated) | 96% | 3% | 110% | -0.75 |  |  |  |  |  |  |  | 
COc1cc(/C=C/NC(=O)NC2C(=O)N3C2SC(C)(C)[C@@H]3C(=O)[O-])cc(OC)c1OC.[Na+] (some centres not stated) | 105% | 8% | 2% | -0.45 |  |  |  |  |  |  |  | 
CC1(C)SC2C(NC(=O)N/C=C/c3ccc4c(c3)OCO4)C(=O)N2[C@H]1C(=O)[O-].[Na+] (some centres not stated) | 0% | 4% | 0% | -0.06 | 100 µg/mL | 50 µg/mL | 6.25 µg/mL | 1.6 µg/mL | 200 µg/mL | 0.16 µg/mL | > 10 µg/mL | 
CC1(C)SC2C(NC(=O)NCc3ccc4ccccc4c3)C(=O)N2[C@H]1C(=O)[O-].[Na+] (some centres not stated) | 4% | 9% | 4% | 0 | > 200 µg/mL |  | 0.05 µg/mL | 0.05 µg/mL | 3.12 µg/mL | 0.08 µg/mL | 5 µg/mL | 50 µg/mL
CC1(C)SC2C(NC(=O)Nc3ccc(Cl)cc3)C(=O)N2[C@H]1C(=O)[O-].[Na+] (some centres not stated) | 102% | 2% | 112% | -0.01 |  |  |  |  |  |  |  | 
CC(C)(C)c1ccc(/C=C/NC(=O)NC2C(=O)N3C2SC(C)(C)[C@@H]3C(=O)[O-])cc1.[Na+] (some centres not stated) |  |  |  | 1.31 | > 200 µg/mL | 100 µg/mL | 3.12 µg/mL | 1.6 µg/mL | > 200 µg/mL |  |  | 
CC1(C)SC2C(NC(=O)NC3CC3c3ccccc3)C(=O)N2[C@H]1C(=O)[O-].[Na+] (some centres not stated) | 104% | 8% | 4% | -0.29 |  |  |  |  |  |  |  | 
CC1(C)SC2C(NC(=O)NCCc3ccc4ccccc4c3)C(=O)N2[C@H]1C(=O)[O-].[Na+] (some centres not stated) | 2% | 9% | 7% | 0.89 | > 200 µg/mL | 25 µg/mL | 0.1 µg/mL | 0.05 µg/mL | 6.25 µg/mL | 0.31 µg/mL | > 10 µg/mL | 
C/C(=C\NC(=O)NC1C(=O)N2C1SC(C)(C)[C@@H]2C(=O)[O-])c1ccccc1.[Na+] (some centres not stated) | 87% | 0% | 5% | 0.3 |  |  |  |  |  |  |  | 
CC1(C)SC2C(NC(=O)N/C=C/c3ccc4ccccc4c3)C(=O)N2[C@H]1C(=O)[O-].[Na+] (some centres not stated) | 1% | 8% | 2% | 1.05 | > 200 µg/mL | 100 µg/mL | 3.12 µg/mL | 3.12 µg/mL | 200 µg/mL | 0.31 µg/mL | > 10 µg/mL | 
CC1(C)SC2C(NC(=O)N/C=C/C3CCCCC3)C(=O)N2[C@H]1C(=O)[O-].[Na+] (some centres not stated) | 0% | 2% | 2% | 0.77 | > 200 µg/mL | 50 µg/mL | 0.4 µg/mL | 0.2 µg/mL | 50 µg/mL | 0.31 µg/mL | 2.5 µg/mL | 
CC1(C)SC2C(NC(=O)N/C=C/c3ccco3)C(=O)N2[C@H]1C(=O)[O-].[Na+] (some centres not stated) | 101% | 3% | 89% | -0.26 |  |  |  |  |  |  |  | 
CC1(C)SC2C(NC(=O)N/C=C/c3ccc(Cl)c(Cl)c3)C(=O)N2[C@H]1C(=O)[O-].[Na+] (some centres not stated) | 107% | 1% | 106% | 1.44 |  |  |  |  |  |  |  | 
CC(C)NC(=O)NC1C(=O)N2C1SC(C)(C)[C@@H]2C(=O)[O-].[Na+] (some centres not stated) | 108% | 7% | 119% | -2 |  |  |  |  |  |  |  | 
CC1(C)SC2C(NC(=O)N/C=C/c3cccc4ccccc34)C(=O)N2[C@H]1C(=O)[O-].[Na+] (some centres not stated) | 111% | 3% | 0% | 0.66 |  |  |  |  |  |  |  | 
CCOc1ccc(/C=C/NC(=O)NC2C(=O)N3C2SC(C)(C)[C@@H]3C(=O)[O-])cc1.[Na+] (some centres not stated) | 0% | 1% | 1% | 0.43 |  |  |  |  |  | 0.31 µg/mL | > 10 µg/mL | 
